# Bioassay records from PubChem.
# An excerpt weighted towards active compounds, which were near 4.2% of everything screened.
# UPR XBP1 act: activators of adaptive arm of unfolded protein response (XBP1); hit rate 0.33% among 330,000; activation, % at 20 µM; CHO-XBP1 luciferase reporter, IRE1-XBP1 UPR activation, luminescence; percent of tunicamycin response, DMSO as zero;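 active = versus positive control, 20 µM dose yields 30% or more activation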
#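 Material: CHO cell line with stable XBP1 luciferase reporter; schedule: 16-18 h cell attachment at 37 °C, then 6 h compound exposure; signal: glow luminescence from Steady-Glo reagent; medium: serum-containing F12 medium, 10% FBS; benchmarks: tunicamycin 10 µg/mL and vehicle-only wells; read-out: percent activation relative to tunicamycin reference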
# UPR CHOP act: apoptotic UPR (CHOP) activation | CHO-CHOP luciferase reporter, luminescence; percent of tunicamycin response over DMSO baseline | activation, % at 10 µM | hit rate 0.34% among 330,000 | AID 449763;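 active = at 10 µM dose, activation of 40% or more, normalized to positive control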
#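 measured by = luciferase luminescence | assay system = CHO-CHOP cells, stable luciferase reporter of PERK-eIF2a-CHOP signalling | amount = 500 reporter cells seeded per well | timing = 6 h compound exposure at 37 °C after overnight seeding | controls = positive tunicamycin 10 µg/mL, negative DMSO alone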
# CHOP inhibitor: inhibitors of CHOP induction in ER stress response | CHO-K1 CHOP-promoter luciferase, tunicamycin-induced, 15-18 h | inhibition, % at 10 µM | hit rate 3.8% among 220,000;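 active = compounds that reduced the stress-induced luciferase reporter signal by more than about 70% of percent inhibition, limit read from the data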
# TMEM16A inh: blocks the mouse calcium-activated chloride channel TMEM16A; AID 588511; hit rate 1.2% among 310,000; HEK293 TMEM16A/YFP iodide influx fluorescence, ionomycin; Q8BHY3; normalized B-score (activity score, 25-100; higher = stronger inhibition) at 10 µM;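 active = ratio plate-corrected score three or more library SD toward inhibition, starting fluorescence score within five deviations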;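 also: score derived from kinetic fluorescence span divided by baseline fluorescence per well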
# Target sequence (Q8BHY3 whole entry, looked up): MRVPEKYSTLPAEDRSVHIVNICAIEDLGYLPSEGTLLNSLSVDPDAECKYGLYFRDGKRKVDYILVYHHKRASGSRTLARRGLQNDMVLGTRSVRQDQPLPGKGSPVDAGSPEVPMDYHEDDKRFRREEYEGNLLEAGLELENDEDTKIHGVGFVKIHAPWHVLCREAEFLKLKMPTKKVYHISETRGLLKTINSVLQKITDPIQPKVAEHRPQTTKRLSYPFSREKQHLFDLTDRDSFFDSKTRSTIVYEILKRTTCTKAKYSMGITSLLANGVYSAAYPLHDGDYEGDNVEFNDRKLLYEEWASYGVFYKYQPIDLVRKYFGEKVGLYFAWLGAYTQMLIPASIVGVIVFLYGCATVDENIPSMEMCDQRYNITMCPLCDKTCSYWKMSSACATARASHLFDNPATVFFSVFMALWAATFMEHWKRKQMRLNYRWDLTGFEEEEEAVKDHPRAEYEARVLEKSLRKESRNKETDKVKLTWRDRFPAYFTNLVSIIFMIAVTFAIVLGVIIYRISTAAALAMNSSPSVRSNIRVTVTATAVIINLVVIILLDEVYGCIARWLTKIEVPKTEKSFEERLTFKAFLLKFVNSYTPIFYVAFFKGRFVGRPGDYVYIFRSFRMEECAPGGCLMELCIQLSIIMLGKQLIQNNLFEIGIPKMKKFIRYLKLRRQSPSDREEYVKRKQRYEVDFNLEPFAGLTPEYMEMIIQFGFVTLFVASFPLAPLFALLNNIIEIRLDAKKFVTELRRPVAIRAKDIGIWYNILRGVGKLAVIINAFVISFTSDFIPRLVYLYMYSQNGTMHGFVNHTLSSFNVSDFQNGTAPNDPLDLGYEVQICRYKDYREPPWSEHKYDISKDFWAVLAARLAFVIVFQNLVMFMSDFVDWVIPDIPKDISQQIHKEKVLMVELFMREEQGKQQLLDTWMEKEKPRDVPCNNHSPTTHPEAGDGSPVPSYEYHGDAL
# ANO1 activ: activates or potentiates the mouse TMEM16A chloride channel. HEK293 TMEM16A/YFP-H148Q/I152L, iodide quench fluorescence; hits give low values. B-score at 10 µM. hit rate 0.3% among 340,000. AID 623877;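 active = fluorescence-ratio B-score plate-corrected deviation score at least 3 library SD below zero, with starting fluorescence score within 5 deviations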;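 also: channel opened by trigger with iodide after compound preincubation; score built on the fluorescence ratio of max minus min over baseline; more negative score means more quench and so TMEM16A activation or potentiation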
# Lipid droplet: hepatic lipid droplet formation modulation; AML12 mouse hepatocytes, oleate lipid droplets, BODIPY imaging; inhibition, % at 6.5 µM; hit rate 0.4% among 240,000;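 active = lipid droplet intensity inhibited by at least 50%, with more than 500 cells counted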
#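 Test system: AML12 mouse liver cells; schedule: overnight exposure; technique: high-content imaging of BODIPY-stained droplets and DAPI nuclei; read-out: % inhibition of corrected integrated BODIPY droplet signal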
# Hits are given with their value; – = inactive; · = not tested or not shown.
SMILES,UPR XBP1 act,UPR CHOP act,CHOP inhibitor,TMEM16A inh,ANO1 activ,Lipid droplet
CCN(CCNC(=O)Nc1ccc(Cl)cc1)c1ccccc1,–,–,75,–,–,·
Cc1cc(O)c(CN2CCN(S(=O)(=O)c3cccs3)CC2)cc1C(C)C,–,–,·,·,–,·
Nc1nonc1C(=O)NCCNCc1cc(Br)ccc1OCc1ccccc1F,–,–,·,100,–,–
O=C1C(C2=NC(C(=O)O)C3C(=O)N(c4ccccc4)C(=O)C23)=C(O)c2ccccc21 (centres undefined),–,–,–,–,–,·
CCOc1ccc(CCNC(=O)COC(=O)c2ccc(Cl)nc2)cc1OCC,–,–,·,–,–,·
CCc1ccccc1N(CC(=O)NC1CCCCC1)C(=O)CCC(=O)Nc1ccccn1,–,–,·,–,-5.8,–
CC(C)C1O/C(=N/C(=O)Nc2ccc(Cl)c(Cl)c2)NC1=O (centres undefined),–,–,–,100,–,·
CCOC(=O)/C=c1\s/c(=C\c2ccc(-c3ccccc3)cc2)c(=O)n1CC(=O)NCc1ccc2c(c1)OCO2,–,–,–,–,–,–
CCC(CO)N=CC1=C(O)CC(c2ccccc2)CC1=O (centres undefined),–,–,·,–,–,–
COC(=O)c1ccc2cc(OC)cc([N+](=O)[O-])c2n1,·,·,·,·,–,·
O=C1CCC(c2ccc3ccccc3c2)O1 (centres undefined),·,·,·,·,–,·
O=C(NCCN1CCOCC1)c1cccc(S(=O)(=O)NCc2ccccc2)c1,–,–,·,–,–,·
O=C(CCN1C(=O)C2C3CCC(C3)C2C1=O)Nc1ccc(F)cc1 (centres undefined),–,–,·,·,–,–
CC(=O)Oc1ccc2ccc3ccc(C(C)=O)cc3c2c1,·,·,·,·,–,·
CC(=O)Nc1ccc(-c2nnc(SCC(=O)n3c4c(c5ccccc53)CCCC4)n2C)cc1,·,·,78.4,·,–,–
CCCn1nc(NS(=O)(=O)c2cccc3nonc23)c2cc3cccc(C)c3nc21,–,–,·,100,–,–
Cc1ccc2nc(/C(C#N)=C/c3ccccc3C(=O)O)[nH]c2c1,–,–,·,–,–,–
COc1ccc(OC)c(NC(=O)C(=O)NNC(=O)COc2ccc(Br)cc2C)c1,–,–,–,–,–,–
C=C(C)C1Cc2c(C)nn(-c3ccccc3)c2C1 (centres undefined),–,–,–,–,–,·
Clc1ccc(Nc2nc(C3CC3)cs2)cc1,–,–,98.4,–,–,·
c1ccc(CN2CCC(Nc3nc(-c4cccs4)nc4ccccc34)CC2)cc1,–,–,74.9,–,–,–
O=[N+]([O-])c1ccccc1S(=O)(=O)N1CCN(S(=O)(=O)c2ccc3c(c2)OCCO3)CC1,–,–,·,·,–,·
NS(=O)(=O)c1ccc(CNC(=S)Nc2ccc(Cl)c(Cl)c2)cc1,–,–,–,–,-5.27,–
O=C(OCCCOC(=O)c1ccccc1O)c1ccccc1O,–,–,·,–,·,–
CC(=O)CSc1nnc(-c2ccc3c(c2)OCO3)o1,–,–,–,–,-16,–
SMILES,UPR XBP1 act,UPR CHOP act,CHOP inhibitor,TMEM16A inh,ANO1 activ,Lipid droplet
C=CCc1ccccc1OCC(O)CN1CCN(c2ccccc2F)CC1 (centres undefined),–,–,77.8,–,–,·
Cc1ccc(/C=C2/SC(=S)N(CCCC(=O)Nc3ccc(O)cc3)C2=O)cc1,–,–,94,·,–,–
COc1cc(C(=O)NC(=S)NNC(=O)[C@H]2C[C@@H]2c2ccccc2)cc(OC)c1OC,–,–,–,25,–,–
O=C(CN1C(=O)S/C(=C\C=C\c2ccccc2)C1=O)Nc1ccc(O)cc1,–,–,91.4,–,–,–
Cc1ccc(C(=O)Nc2cccc(C(F)(F)F)c2)cc1NC(=O)c1csc(-c2ccncc2)n1,–,–,–,–,–,·
Cc1cccc2nc(-c3cccnc3)c(NCCC(C)C)n12,–,–,–,–,–,–
CCOc1ccc(C(C(=O)NC2CCCCC2)N(C(=O)Cc2cccs2)c2ccc(-n3cnnn3)c(OC)c2)cc1 (centres undefined),–,–,83.7,–,–,–
O=C(NCCNC(=O)c1cc(Cl)ccc1Cl)c1ccccn1,–,–,·,–,–,–
CCN(CC)C(=O)CSc1nc(N)c(C#N)c(-c2cccs2)c1C#N,–,–,–,–,–,–
CCOC(=O)c1ccc(NC(=O)c2nc[nH]c2C(=O)N2CCN(c3ccccc3)CC2)cc1,–,–,73,–,–,–
O=C(CSc1nnc(-c2ccc(F)cc2)o1)c1ccc2c(c1)OCCO2,–,–,–,–,–,–
CN(C)c1ccc(C(=O)N/N=C/c2cc(Br)cc(Br)c2O)cc1,–,–,91,–,–,–
C1=C(CCNc2ncnc3nc[nH]c23)CCCC1,–,–,–,25,–,–
Cc1ccc(S(=O)(=O)NCCC(=O)Nc2ccc(Cl)c(Cl)c2)cc1,–,–,83,–,–,–
CCOC(=O)c1cnn(-c2cc(C)nc3c(-c4ccccc4)c(C)nn23)c1N,–,–,81,–,–,–
Cc1nnc(-c2cccc(Br)c2)c2cn(-c3ccccc3)nc12,–,–,–,–,–,–
Cc1ccccc1N1CC(C(=O)Nc2ccc(S(=O)(=O)N3CCOCC3)cc2)CC1=O (centres undefined),–,–,·,–,–,–
CCCNC(=S)N1CC2(C)CN(C(=O)C(=O)OC)CC(C)(C1)C2=O,–,–,–,–,–,–
COCCn1c(SCC(=O)Nc2cccc(F)c2)nc2c(c1=O)SCC2,–,–,·,–,–,–
NS(=O)(=O)c1ccc(CCNC(=O)CCCOc2ccccc2)cc1,–,–,–,–,-4.6,–
c1ccc(-c2nnc(N3CCN(c4ccccn4)CC3)c3ccccc23)cc1,–,–,–,–,–,–
CC1CCc2sc(C(=O)OC(C)C(=O)Nc3ncc(Cl)cc3Cl)cc2C1 (centres undefined),–,–,90.0,–,·,–
CC(/C=N/NC(=O)c1cc(-c2ccc(C)o2)[nH]n1)=C\c1ccccc1,–,–,94,–,–,–
